Experimental data published in ChEMBL document CHEMBL3875155, “New (arylalkyl)azole derivatives showing anticonvulsant effects could have VGSC and/or GABAAR affinity according to molecular modeling studies” (Eur J Med Chem, 2016).
Active and inactive are the calls of the source. No cut-off for these calls is given here.

Legend:
[1] = tested on: Mus musculus; experiment: Neurotoxicity in Swiss albino mouse at 30 mg/kg, ip after 0.5 hrs by rotarod test; assay type: toxicity, organism-based; details: in vivo
Summary of the method: (§1)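 Rotarod turning at 6 rpm, run after i.p. dosing of PEG 400 suspension (30, 100 or 300 mg/kg; 0.5 or 4 h). Falling off three times within 1 min marks a mouse as neurotoxic. Placebo (PEG) mice serve as control. Scored as number failing/number tested.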

[2] = tested on: Mus musculus; experiment: Neurotoxicity in Swiss albino mouse at 100 mg/kg, ip after 0.5 hrs by rotarod test; assay type: toxicity, organism-based; details: in vivo; summary of the method: as §1
[3] = tested on: Mus musculus; experiment: Neurotoxicity in Swiss albino mouse at 300 mg/kg, ip after 0.5 hrs by rotarod test; assay type: toxicity, organism-based; details: in vivo; summary of the method: as §1
[4] = tested on: Mus musculus; experiment: Neurotoxicity in Swiss albino mouse at 30 mg/kg, ip after 4 hrs by rotarod test; assay type: toxicity, organism-based; details: in vivo; summary of the method: as §1
[5] = tested on: Mus musculus; experiment: Neurotoxicity in Swiss albino mouse at 100 mg/kg, ip after 4 hrs by rotarod test; assay type: toxicity, organism-based; details: in vivo; summary of the method: as §1
[6] = tested on: Mus musculus; experiment: Neurotoxicity in Swiss albino mouse at 300 mg/kg, ip after 4 hrs by rotarod test; assay type: toxicity, organism-based; details: in vivo; summary of the method: as §1
[7] = tested on: Mus musculus; experiment: Anticonvulsant activity in Swiss albino mouse assessed as protection against maximal electroshock-induced seizures at 30 mg/kg, ip after 0.5 hrs; assay type: functional, organism-based
Summary of the method: (§2)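 Compound suspended in PEG 400 and given i.p. at 30, 100 or 300 mg/kg, 0.5 or 4 h before testing. Saline (0.9%) applied to the corneas, then 60 Hz alternating current for 0.2 s through corneal electrodes. A mouse counts as protected if hind limb tonic extension stays under 90°. PEG-only placebo mice serve as negative control. Scored as number protected/number tested.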

[8] = tested on: Mus musculus; experiment: Anticonvulsant activity in Swiss albino mouse assessed as protection against maximal electroshock-induced seizures at 100 mg/kg, ip after 0.5 hrs; assay type: functional, organism-based; summary of the method: as §2
[9] = tested on: Mus musculus; experiment: Anticonvulsant activity in Swiss albino mouse assessed as protection against maximal electroshock-induced seizures at 300 mg/kg, ip after 0.5 hrs; assay type: functional, organism-based; summary of the method: as §2
[10] = tested on: Mus musculus; experiment: Anticonvulsant activity in Swiss albino mouse assessed as protection against maximal electroshock-induced seizures at 30 mg/kg, ip after 4 hrs; assay type: functional, organism-based; summary of the method: as §2
[11] = tested on: Mus musculus; experiment: Anticonvulsant activity in Swiss albino mouse assessed as protection against maximal electroshock-induced seizures at 100 mg/kg, ip after 4 hrs; assay type: functional, organism-based; summary of the method: as §2
[12] = tested on: Mus musculus; experiment: Anticonvulsant activity in Swiss albino mouse assessed as protection against maximal electroshock-induced seizures at 300 mg/kg, ip after 4 hrs; assay type: functional, organism-based; summary of the method: as §2
[13] = tested on: Mus musculus; experiment: Anticonvulsant activity in Swiss albino mouse assessed as protection against subcutaneously injected metrazol induced seizures at 300 mg/kg, ip after 4 hrs; assay type: functional, organism-based
Summary of the method: (§3)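 Test compounds were given i.p. as PEG 400 suspensions at 30, 100 or 300 mg/kg, 0.5 or 4 h ahead. Metrazol 85 mg/kg is injected s.c. in the neck midline, and mice are watched for 30 min. A mouse counts as protected if it has no clonic spasm episode (about 3–5 s) of the limbs, jaws or vibrissae. PEG placebo serves as negative control. Scored as number protected/number tested.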

[14] = tested on: Mus musculus; experiment: Anticonvulsant activity in Swiss albino mouse assessed as protection against subcutaneously injected metrazol induced seizures at 300 mg/kg, ip after 0.5 hrs; assay type: functional, organism-based; summary of the method: as §3
[15] = tested on: Mus musculus; experiment: Anticonvulsant activity in Swiss albino mouse assessed as protection against subcutaneously injected metrazol induced seizures at 30 mg/kg, ip after 4 hrs; assay type: functional, organism-based; summary of the method: as §3
[16] = tested on: Mus musculus; experiment: Anticonvulsant activity in Swiss albino mouse assessed as protection against subcutaneously injected metrazol induced seizures at 100 mg/kg, ip after 4 hrs; assay type: functional, organism-based; summary of the method: as §3

CCC(=O)O/N=C(\Cn1cncn1)c1ccc2ccccc2c1.Cl
Activity [1]: Non-Toxic
Activity [2]: Non-Toxic
Activity [3]: Non-Toxic
Activity [4]: Non-Toxic
Activity [5]: Non-Toxic
Activity [6]: Non-Toxic

O=C1NC(=O)C(c2ccccc2)(c2ccccc2)N1 [PHENYTOIN]
Activity [7]: Active
Activity [8]: Active
Activity [9]: Active
Activity [10]: Active
Activity [11]: Active
Activity [12]: Active
Activity [1]: Non-Toxic
Activity [2]: Non-Toxic
Activity [3]: Toxic
Activity [4]: Non-Toxic
Activity [5]: Toxic
Activity [6]: Toxic

CCCC(=O)O/N=C(\Cn1cncn1)c1ccc2ccccc2c1
Activity [12]: Active
Activity [1]: Non-Toxic
Activity [2]: Non-Toxic
Activity [3]: Non-Toxic
Activity [4]: Non-Toxic
Activity [5]: Non-Toxic
Activity [6]: Non-Toxic

CCC(C)CC(=O)O/N=C(\Cn1cncn1)c1ccc2ccccc2c1.Cl (configuration not stated)
Activity [8]: Active
Activity [12]: Active
Activity [13]: Active
Activity [1]: Non-Toxic
Activity [2]: Non-Toxic
Activity [3]: Non-Toxic
Activity [4]: Non-Toxic
Activity [5]: Non-Toxic
Activity [6]: Non-Toxic

CC(C)C(=O)O/N=C(\Cn1cncn1)c1ccc2ccccc2c1.Cl
Activity [12]: Active
Activity [1]: Non-Toxic
Activity [2]: Non-Toxic
Activity [3]: Non-Toxic
Activity [4]: Non-Toxic
Activity [5]: Non-Toxic
Activity [6]: Non-Toxic

CC(C)CC(=O)O/N=C(\Cn1cncn1)c1ccc2ccccc2c1.Cl
Activity [9]: Active
Activity [11]: Active
Activity [14]: Active
Activity [15]: Active
Activity [16]: Active
Activity [13]: Active
Activity [1]: Non-Toxic
Activity [2]: Non-Toxic
Activity [3]: Non-Toxic
Activity [4]: Non-Toxic
Activity [5]: Non-Toxic
Activity [6]: Non-Toxic

CCCC(C)C(=O)O/N=C(\Cn1cncn1)c1ccc2ccccc2c1.Cl (configuration not stated)
Activity [9]: Active
Activity [1]: Non-Toxic
Activity [2]: Non-Toxic
Activity [3]: Non-Toxic
Activity [4]: Non-Toxic
Activity [5]: Non-Toxic
Activity [6]: Non-Toxic

CC(C)(C)C(=O)O/N=C(\Cn1cncn1)c1ccc2ccccc2c1
Activity [1]: Non-Toxic
Activity [2]: Non-Toxic
Activity [3]: Non-Toxic
Activity [4]: Non-Toxic
Activity [5]: Non-Toxic
Activity [6]: Non-Toxic

CCC(C)C(=O)O/N=C(\Cn1cncn1)c1ccc2ccccc2c1 (configuration not stated)
Activity [8]: Active
Activity [9]: Active
Activity [13]: Active
Activity [1]: Non-Toxic
Activity [2]: Non-Toxic
Activity [3]: Non-Toxic
Activity [4]: Non-Toxic
Activity [5]: Non-Toxic
Activity [6]: Non-Toxic

NC(=O)N1c2ccccc2C=Cc2ccccc21 [CARBAMAZEPINE]
Activity [7]: Active
Activity [8]: Active
Activity [9]: Active
Activity [11]: Active
Activity [12]: Active
Activity [14]: Active
Activity [16]: Active
Activity [13]: Active
Activity [1]: Non-Toxic
Activity [2]: Non-Toxic
Activity [3]: Toxic
Activity [4]: Non-Toxic
Activity [5]: Non-Toxic
Activity [6]: Non-Toxic

Cl.O=C(Cc1ccccc1)O/N=C(\Cn1cncn1)c1ccc2ccccc2c1
Activity [1]: Non-Toxic
Activity [2]: Non-Toxic
Activity [3]: Non-Toxic
Activity [4]: Non-Toxic
Activity [5]: Non-Toxic
Activity [6]: Non-Toxic

O=C(/C=C/c1ccccc1)O/N=C(\Cn1cncn1)c1ccc2ccccc2c1
Activity [1]: Non-Toxic
Activity [2]: Non-Toxic
Activity [3]: Non-Toxic
Activity [4]: Non-Toxic
Activity [5]: Non-Toxic
Activity [6]: Non-Toxic

O=C(O/N=C(\Cn1cncn1)c1ccc2ccccc2c1)C1CCCCC1
Activity [9]: Active
Activity [1]: Non-Toxic
Activity [2]: Non-Toxic
Activity [3]: Non-Toxic
Activity [4]: Non-Toxic
Activity [5]: Non-Toxic
Activity [6]: Non-Toxic

CC(C)CCC(=O)O/N=C(\Cn1cncn1)c1ccc2ccccc2c1.Cl
Activity [8]: Active
Activity [9]: Active
Activity [13]: Active
Activity [1]: Non-Toxic
Activity [2]: Non-Toxic
Activity [3]: Non-Toxic
Activity [4]: Non-Toxic
Activity [5]: Non-Toxic
Activity [6]: Non-Toxic

CCCCC(=O)O/N=C(\Cn1cncn1)c1ccc2ccccc2c1.Cl
Activity [9]: Active
Activity [1]: Non-Toxic
Activity [2]: Non-Toxic
Activity [3]: Non-Toxic
Activity [4]: Non-Toxic
Activity [5]: Non-Toxic
Activity [6]: Non-Toxic

CCCC(CCC)C(=O)O/N=C(\Cn1cncn1)c1ccc2ccccc2c1.Cl
Activity [12]: Active
Activity [13]: Active
Activity [1]: Non-Toxic
Activity [2]: Non-Toxic
Activity [3]: Non-Toxic
Activity [4]: Non-Toxic
Activity [5]: Non-Toxic
Activity [6]: Non-Toxic
